Laboratory results as given in ChEMBL document CHEMBL4627259, “Discovery of LY3325656: A GPR142 agonist suitable for clinical testing in human” (Bioorg Med Chem Lett, 2020).

Target: T1, Probable G-protein coupled receptor 142 (Homo sapiens) (UniProt Q7Z601)
T1 sequence (whole entry): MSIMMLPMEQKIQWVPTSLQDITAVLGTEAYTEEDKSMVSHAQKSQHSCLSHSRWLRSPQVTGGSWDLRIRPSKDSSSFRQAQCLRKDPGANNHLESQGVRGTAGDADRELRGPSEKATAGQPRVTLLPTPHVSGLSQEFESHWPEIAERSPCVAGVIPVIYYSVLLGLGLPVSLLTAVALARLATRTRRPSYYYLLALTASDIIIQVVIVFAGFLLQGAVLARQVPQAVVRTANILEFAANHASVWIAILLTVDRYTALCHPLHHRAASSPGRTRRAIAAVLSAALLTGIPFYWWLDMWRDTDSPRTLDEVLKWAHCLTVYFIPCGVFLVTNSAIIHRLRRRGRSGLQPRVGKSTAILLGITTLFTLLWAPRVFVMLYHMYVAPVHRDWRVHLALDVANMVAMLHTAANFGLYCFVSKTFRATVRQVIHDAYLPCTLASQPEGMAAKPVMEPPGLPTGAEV
Experiment: Agonist activity at human GPR142 receptor expressed in HEK293 cells assessed as accumulation of inositol phosphate at 30 uM to 1 nM incubated for 1 hr followed by IP1-d2 addition by HTRF assay relative to control
Format: functional, cell-based
Details: not given
Outline: (§1)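 HEK293 cells stably expressing human GPR142 (DMEM, 10% FBS, 800 ug/mL G418, 37 °C, 5% CO2), seeded 5000 cells/well and left 18 h to attach. Compounds added at 30 uM to 1 nM, 1 h incubation in HBSS (+Ca, +Mg), 0.1% BSA, 50 mM LiCl, 20 mM HEPES pH 7.2. IP-1 HTRF read-out: IP1-d2 then cryptate, 1 h at 25 °C, 665/620 nm ratio converted via IP-1 standard curve; EC50 by 4-parameter logistic fit.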

Row | Compound | Emax
1 | Cc1ncn(C)c1NC(=O)[C@H]1CCC[C@@H](N(C)C(=O)c2cccc(OC(F)(F)F)c2)C1 | 104%
2 | Cc1ncn(CC2CC2)c1NC(=O)[C@H]1CCC[C@@H](N(C)C(=O)c2cccc(C(F)(F)F)c2)C1 | 118%
3 | Cc1ncn(C)c1-c1nnc([C@H]2CCC[C@@H](N(C)C(=O)c3cccc(C(F)(F)F)c3)C2)[nH]1 | 117%
4 | Cc1ncn(CC(F)(F)F)c1NC(=O)[C@H]1CCC[C@@H](N(C)C(=O)c2cccc(OC(F)(F)F)c2)C1 | 114%
5 | Cc1ncn(CC#N)c1NC(=O)[C@H]1CCC[C@@H](N(C)C(=O)c2cccc(C(F)(F)F)c2)C1 | 96%
6 | Cc1ncn(CC(F)(F)F)c1NC(=O)[C@H]1CCC[C@@H](N(C)C(=O)c2cccc(C(F)(F)F)c2)C1 | 114%
7 | Cc1ncn(CC2CN(C)C2)c1NC(=O)[C@H]1CCC[C@@H](N(C)C(=O)c2cccc(C(F)(F)F)c2)C1 | 103%
8 | Cc1nc[nH]c1-c1nnc([C@H]2CCC[C@@H](N(C)C(=O)c3cccc(C(F)(F)F)c3)C2)[nH]1 | 101%
9 | CN(C(=O)c1cccc(C(F)(F)F)c1)[C@@H]1CCO[C@H](c2nnc(-c3cnc4n3CCC4)[nH]2)C1 | 107%
10 | CN(C(=O)c1cccc(Cl)c1)[C@@H]1CCO[C@H](c2nnc(-c3cnc4ccccn34)[nH]2)C1 | 102%
11 | Cc1ncn(CC2CC2)c1-c1nnc([C@@H]2C[C@H](N(C)C(=O)c3cccc(C(F)(F)F)c3)CCO2)[nH]1 | 123%

Target: T2, Probable G-protein coupled receptor 142 (Homo sapiens, UniProt Q7Z601)
T2 sequence (Q7Z601 whole entry): T1 sequence (whole entry)
Experiment: Agonist activity at human GPR142 receptor expressed in HEK293 cells assessed as accumulation of inositol phosphate incubated for 1 hr followed by IP1-d2 addition by HTRF assay
Format: functional, cell-based
Details: not given
Outline: as §1

Row | Compound | EC50
12 | Cc1ncn(C)c1NC(=O)[C@H]1CCC[C@@H](N(C)C(=O)c2cccc(OC(F)(F)F)c2)C1 | 71 nM
13 | Cc1ncn(CC2CC2)c1NC(=O)[C@H]1CCC[C@@H](N(C)C(=O)c2cccc(C(F)(F)F)c2)C1 | 52 nM
14 | Cc1ncn(C)c1-c1nnc([C@H]2CCC[C@@H](N(C)C(=O)c3cccc(C(F)(F)F)c3)C2)[nH]1 | 11 nM
15 | Cc1ncn(CC(F)(F)F)c1NC(=O)[C@H]1CCC[C@@H](N(C)C(=O)c2cccc(OC(F)(F)F)c2)C1 | 110 nM
16 | Cc1ncn(CC#N)c1NC(=O)[C@H]1CCC[C@@H](N(C)C(=O)c2cccc(C(F)(F)F)c2)C1 | 93 nM
17 | Cc1ncn(CC(F)(F)F)c1NC(=O)[C@H]1CCC[C@@H](N(C)C(=O)c2cccc(C(F)(F)F)c2)C1 | 81 nM
18 | Cc1ncn(CC2CN(C)C2)c1NC(=O)[C@H]1CCC[C@@H](N(C)C(=O)c2cccc(C(F)(F)F)c2)C1 | 147 nM
19 | Cc1nc[nH]c1-c1nnc([C@H]2CCC[C@@H](N(C)C(=O)c3cccc(C(F)(F)F)c3)C2)[nH]1 | 76 nM
20 | CN(C(=O)c1cccc(C(F)(F)F)c1)[C@@H]1CCO[C@H](c2nnc(-c3cnc4n3CCC4)[nH]2)C1 | 53 nM
21 | CN(C(=O)c1cccc(Cl)c1)[C@@H]1CCO[C@H](c2nnc(-c3cnc4ccccn34)[nH]2)C1 | 35 nM
22 | Cc1ncn(CC2CC2)c1-c1nnc([C@@H]2C[C@H](N(C)C(=O)c3cccc(C(F)(F)F)c3)CCO2)[nH]1 | 14 nM

System: not listed separately
Experiment: Drug metabolism in mouse microsomes assessed as drug turnover at 20 uM measured after 30 mins by LCMS analysis
Format: ADME, Microsome
Details: read-out: Drug metabolism
Outline: (§2)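 High-throughput microsomal stability: compound at 20 uM incubated with mouse, rat, dog or human liver microsomes at 37 °C; percent parent remaining measured after 30 min and reported as % turnover.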

Row | Compound | metabolised at 0.5 h, 20 µM
23 | Cc1ncn(C)c1NC(=O)[C@H]1CCC[C@@H](N(C)C(=O)c2cccc(OC(F)(F)F)c2)C1 | 90%
24 | Cc1ncn(CC2CC2)c1NC(=O)[C@H]1CCC[C@@H](N(C)C(=O)c2cccc(C(F)(F)F)c2)C1 | 97%
25 | Cc1ncn(C)c1-c1nnc([C@H]2CCC[C@@H](N(C)C(=O)c3cccc(C(F)(F)F)c3)C2)[nH]1 | 64%
26 | Cc1ncn(CC(F)(F)F)c1NC(=O)[C@H]1CCC[C@@H](N(C)C(=O)c2cccc(OC(F)(F)F)c2)C1 | 86%
27 | Cc1ncn(CC#N)c1NC(=O)[C@H]1CCC[C@@H](N(C)C(=O)c2cccc(C(F)(F)F)c2)C1 | 56%
28 | Cc1ncn(CC(F)(F)F)c1NC(=O)[C@H]1CCC[C@@H](N(C)C(=O)c2cccc(C(F)(F)F)c2)C1 | 67%
29 | Cc1ncn(CC2CN(C)C2)c1NC(=O)[C@H]1CCC[C@@H](N(C)C(=O)c2cccc(C(F)(F)F)c2)C1 | 38%
30 | Cc1nc[nH]c1-c1nnc([C@H]2CCC[C@@H](N(C)C(=O)c3cccc(C(F)(F)F)c3)C2)[nH]1 | 36%
31 | CN(C(=O)c1cccc(C(F)(F)F)c1)[C@@H]1CCO[C@H](c2nnc(-c3cnc4n3CCC4)[nH]2)C1 | 39%
32 | CN(C(=O)c1cccc(Cl)c1)[C@@H]1CCO[C@H](c2nnc(-c3cnc4ccccn34)[nH]2)C1 | 66%
33 | Cc1ncn(CC2CC2)c1-c1nnc([C@@H]2C[C@H](N(C)C(=O)c3cccc(C(F)(F)F)c3)CCO2)[nH]1 | 83%

System: not listed separately
Experiment: Drug metabolism in dog microsomes assessed as drug turnover at 20 uM measured after 30 mins by LCMS analysis
Format: ADME, Canis lupus familiaris, Microsome
Details: read-out: Drug metabolism
Outline: as §2

Row | Compound | metabolised at 0.5 h, 20 µM
34 | Cc1ncn(C)c1NC(=O)[C@H]1CCC[C@@H](N(C)C(=O)c2cccc(OC(F)(F)F)c2)C1 | 40%
35 | Cc1ncn(CC2CC2)c1NC(=O)[C@H]1CCC[C@@H](N(C)C(=O)c2cccc(C(F)(F)F)c2)C1 | 66%
36 | Cc1ncn(C)c1-c1nnc([C@H]2CCC[C@@H](N(C)C(=O)c3cccc(C(F)(F)F)c3)C2)[nH]1 | 46%
37 | Cc1ncn(CC(F)(F)F)c1NC(=O)[C@H]1CCC[C@@H](N(C)C(=O)c2cccc(OC(F)(F)F)c2)C1 | 51%
38 | Cc1ncn(CC#N)c1NC(=O)[C@H]1CCC[C@@H](N(C)C(=O)c2cccc(C(F)(F)F)c2)C1 | 6%
39 | Cc1ncn(CC(F)(F)F)c1NC(=O)[C@H]1CCC[C@@H](N(C)C(=O)c2cccc(C(F)(F)F)c2)C1 | 38%
40 | Cc1ncn(CC2CN(C)C2)c1NC(=O)[C@H]1CCC[C@@H](N(C)C(=O)c2cccc(C(F)(F)F)c2)C1 | 24%
41 | Cc1nc[nH]c1-c1nnc([C@H]2CCC[C@@H](N(C)C(=O)c3cccc(C(F)(F)F)c3)C2)[nH]1 | 9%
42 | CN(C(=O)c1cccc(C(F)(F)F)c1)[C@@H]1CCO[C@H](c2nnc(-c3cnc4n3CCC4)[nH]2)C1 | 7%
43 | CN(C(=O)c1cccc(Cl)c1)[C@@H]1CCO[C@H](c2nnc(-c3cnc4ccccn34)[nH]2)C1 | 46%
44 | Cc1ncn(CC2CC2)c1-c1nnc([C@@H]2C[C@H](N(C)C(=O)c3cccc(C(F)(F)F)c3)CCO2)[nH]1 | 63%

System: not listed separately
Experiment: Drug metabolism in human microsomes assessed as drug turnover at 20 uM measured after 30 mins by LCMS analysis
Format: ADME, Microsome
Details: read-out: Drug metabolism
Outline: as §2

Row | Compound | metabolised at 0.5 h, 20 µM
45 | Cc1ncn(C)c1NC(=O)[C@H]1CCC[C@@H](N(C)C(=O)c2cccc(OC(F)(F)F)c2)C1 | 42%
46 | Cc1ncn(CC2CC2)c1NC(=O)[C@H]1CCC[C@@H](N(C)C(=O)c2cccc(C(F)(F)F)c2)C1 | 72%
47 | Cc1ncn(C)c1-c1nnc([C@H]2CCC[C@@H](N(C)C(=O)c3cccc(C(F)(F)F)c3)C2)[nH]1 | 67%
48 | Cc1ncn(CC(F)(F)F)c1NC(=O)[C@H]1CCC[C@@H](N(C)C(=O)c2cccc(OC(F)(F)F)c2)C1 | 76%
49 | Cc1ncn(CC#N)c1NC(=O)[C@H]1CCC[C@@H](N(C)C(=O)c2cccc(C(F)(F)F)c2)C1 | 26%
50 | Cc1ncn(CC(F)(F)F)c1NC(=O)[C@H]1CCC[C@@H](N(C)C(=O)c2cccc(C(F)(F)F)c2)C1 | 62%
51 | Cc1ncn(CC2CN(C)C2)c1NC(=O)[C@H]1CCC[C@@H](N(C)C(=O)c2cccc(C(F)(F)F)c2)C1 | 20%
52 | Cc1nc[nH]c1-c1nnc([C@H]2CCC[C@@H](N(C)C(=O)c3cccc(C(F)(F)F)c3)C2)[nH]1 | 13%
53 | CN(C(=O)c1cccc(C(F)(F)F)c1)[C@@H]1CCO[C@H](c2nnc(-c3cnc4n3CCC4)[nH]2)C1 | 18%
54 | CN(C(=O)c1cccc(Cl)c1)[C@@H]1CCO[C@H](c2nnc(-c3cnc4ccccn34)[nH]2)C1 | 29%
55 | Cc1ncn(CC2CC2)c1-c1nnc([C@@H]2C[C@H](N(C)C(=O)c3cccc(C(F)(F)F)c3)CCO2)[nH]1 | 69%

System: not listed separately
Experiment: Drug metabolism in rat microsomes assessed as drug turnover at 20 uM measured after 30 mins by LCMS analysis
Format: ADME, Microsome
Details: read-out: Drug metabolism
Outline: as §2

Row | Compound | metabolised at 0.5 h, 20 µM
56 | Cc1ncn(C)c1NC(=O)[C@H]1CCC[C@@H](N(C)C(=O)c2cccc(OC(F)(F)F)c2)C1 | 37%
57 | Cc1ncn(CC2CC2)c1NC(=O)[C@H]1CCC[C@@H](N(C)C(=O)c2cccc(C(F)(F)F)c2)C1 | 88%
58 | Cc1ncn(C)c1-c1nnc([C@H]2CCC[C@@H](N(C)C(=O)c3cccc(C(F)(F)F)c3)C2)[nH]1 | 43%
59 | Cc1ncn(CC(F)(F)F)c1NC(=O)[C@H]1CCC[C@@H](N(C)C(=O)c2cccc(OC(F)(F)F)c2)C1 | 56%
60 | Cc1ncn(CC#N)c1NC(=O)[C@H]1CCC[C@@H](N(C)C(=O)c2cccc(C(F)(F)F)c2)C1 | 21%
61 | Cc1ncn(CC(F)(F)F)c1NC(=O)[C@H]1CCC[C@@H](N(C)C(=O)c2cccc(C(F)(F)F)c2)C1 | 59%
62 | Cc1ncn(CC2CN(C)C2)c1NC(=O)[C@H]1CCC[C@@H](N(C)C(=O)c2cccc(C(F)(F)F)c2)C1 | 29%
63 | Cc1nc[nH]c1-c1nnc([C@H]2CCC[C@@H](N(C)C(=O)c3cccc(C(F)(F)F)c3)C2)[nH]1 | 36%
64 | CN(C(=O)c1cccc(C(F)(F)F)c1)[C@@H]1CCO[C@H](c2nnc(-c3cnc4n3CCC4)[nH]2)C1 | 16%
65 | CN(C(=O)c1cccc(Cl)c1)[C@@H]1CCO[C@H](c2nnc(-c3cnc4ccccn34)[nH]2)C1 | 23%
66 | Cc1ncn(CC2CC2)c1-c1nnc([C@@H]2C[C@H](N(C)C(=O)c3cccc(C(F)(F)F)c3)CCO2)[nH]1 | 64%
